Assay results from ChEMBL document CHEMBL3407348, “Antileishmanial activity of quinazoline derivatives: synthesis, docking screens, molecular dynamic simulations and electrochemical studies” (Eur J Med Chem, 2015).
Values after ≈ are worked out from the molar mass of the structure shown.

How the values were obtained:
Leishmania mexicana [1] = test: Antiparasitic activity against promastigote form of Leishmania mexicana MHOM/BZ/61/M379 at 100 uM after 24 hrs by haemocytometer; format: functional; settings: for inhibition at 100 µM: MHOM/BZ/61/M379, 72 h, in the assay text read “72 hrs” for “24 hrs”
How it was run: (§1)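 Promastigotes were grown in DMEM with L-glutamine and 4,500 mg/L glucose, without bicarbonate, plus 10% fetal calf serum. Serial compound dilutions (1:10 compound:medium) were mixed with an equal volume of 2 × 10⁶ parasites/mL at 26 °C. Parasites were counted by hemacytometer in triplicate. Growth inhibition was expressed as a percentage of the no-drug control, with 100 µM used for the initial screen.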

Leishmania mexicana [2] = settings: MHOM/BZ/61/M379, 100 uM
Leishmania mexicana [3] = settings: MHOM/BZ/61/M379, 100 uM; remark: listed apart in the source
Leishmania mexicana [4] = test: Antiparasitic activity against promastigote form of Leishmania mexicana MHOM/BZ/61/M379 after 72 hrs by haemocytometer; settings: MHOM/BZ/61/M379, 72 h
Leishmania mexicana [5] = test: Antiparasitic activity against Leishmania mexicana MHOM/BZ/61/M379 assessed as oxygen consumption at 5.74 mM during 1 hr by fluorescence assay (reference value: 100%); format: functional
How it was run: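 Promastigotes (5 × 10⁶) were placed in microplate wells containing an oxygen-sensitive fluorophore with the test agent for 1 or 2 h. Oxygen consumption was read as fluorescence on a plate reader and expressed relative to untreated parasites (100%). Sodium cyanide served as the mitochondrial-damage control and dithionite as the oxygen-abolition control. Run in triplicate, with at least four independent experiments.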

in vitro = settings: mouse, L929 cells
[6] = biological target: Bifunctional dihydrofolate reductase-thymidylate synthase (Leishmania major, UniProt P07382); test: Binding affinity to Leishmania major DHFR
[7] = Retention time of the compound; format: physicochemical
How it was run: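 Reverse-phase HPLC on an RP-amide column (150 × 4.6 mm, 5 µm) with guard column. Mobile phase was 10 mM phosphate buffer pH 3.3 and acetonitrile (60:40 v/v) at 1.00 mL/min and 30 °C, with an 8 min run. UV detection at 240 and 272 nm.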

Pteridine reductase 1 = biological target: T1, Pteridine reductase 1 (Leishmania major, UniProt Q01782)
T1 sequence (Q01782 whole entry): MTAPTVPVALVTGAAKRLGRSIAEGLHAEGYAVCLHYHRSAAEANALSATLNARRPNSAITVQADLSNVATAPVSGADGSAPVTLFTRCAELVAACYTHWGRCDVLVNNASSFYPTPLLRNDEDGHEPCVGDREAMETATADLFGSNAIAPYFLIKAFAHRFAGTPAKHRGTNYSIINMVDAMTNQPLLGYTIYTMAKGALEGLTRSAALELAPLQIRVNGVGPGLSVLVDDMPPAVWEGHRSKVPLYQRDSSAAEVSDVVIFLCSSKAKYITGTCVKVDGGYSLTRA

physchem = settings: phosphate buffered saline, pH 7.4
Leishmania mexicana [8] = test: Antiparasitic activity against promastigote form of Leishmania mexicana MHOM/BZ/61/M379 after 24 hrs by haemocytometer; format: functional, organism-based; how it was run: as §1

Bifunctional dihydrofolate reductase-thymidylate synthase, sequence (P07382 whole entry): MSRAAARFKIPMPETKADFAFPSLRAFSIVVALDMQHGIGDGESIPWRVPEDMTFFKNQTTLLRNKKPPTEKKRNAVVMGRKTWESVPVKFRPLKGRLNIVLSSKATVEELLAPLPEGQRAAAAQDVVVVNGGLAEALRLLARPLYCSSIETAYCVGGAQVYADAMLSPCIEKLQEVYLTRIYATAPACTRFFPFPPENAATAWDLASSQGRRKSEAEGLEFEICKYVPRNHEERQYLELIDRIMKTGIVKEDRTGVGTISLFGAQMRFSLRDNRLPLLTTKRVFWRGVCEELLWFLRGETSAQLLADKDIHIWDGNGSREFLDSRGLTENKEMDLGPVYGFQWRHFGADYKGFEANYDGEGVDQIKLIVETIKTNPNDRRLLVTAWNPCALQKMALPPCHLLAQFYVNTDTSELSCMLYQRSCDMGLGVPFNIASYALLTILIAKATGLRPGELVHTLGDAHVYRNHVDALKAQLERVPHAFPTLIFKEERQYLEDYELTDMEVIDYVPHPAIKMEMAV

IC50 (Leishmania mexicana [4]) [µM] | Kd [6] [µM] | Retention_time [7] [min] | Kd (Pteridine reductase 1) [µM] | solubility (physchem) [mg/mL] | Molecule | inhibition at 100 µM (Leishmania mexicana [1]) [%] | also measured
 |  |  |  |  | O=S([O-])S(=O)[O-].[Na+].[Na+] |  | Activity (Leishmania mexicana [5]): 175.9%
 |  |  |  |  | CC1CS(=O)(=O)CCN1/N=C/c1ccc([N+](=O)[O-])o1 (stereo unspecified) [NIFURTIMOX] |  | viability at 48 h, 100 µM (in vitro): 42%
 | 1.02 | 3.081 | 2.4 | 0.38 (≈ 1350 µM) | Nc1nc(N)c2cc(NCc3ccc(O)cc3)ccc2n1 | 0 | 
 | 84 |  | 58.8 | > 9 | Nc1ccc2nc(N)nc(N)c2c1 [QUINAZOLINE-2,4,6-TRIAMINE] | 0 | 
100 |  |  |  |  | CCc1nc(N)nc(N)c1-c1ccc(Cl)cc1 [PYRIMETHAMINE] | 50 | 
 |  |  |  |  | MEGLUMINE ANTIMONATE [listing 1 of 2 here] |  | inhibition (Leishmania mexicana [1]): 100%
 | 15.8 |  | 0.261 |  | Nc1nc(N)c2cc([N+](=O)[O-])ccc2n1 |  | 
> 100 | 0.241 | 3.841 | 1.43 |  | Nc1nc(N)c2cc(NCc3ccc([N+](=O)[O-])cc3)ccc2n1 | 20 | 
 |  |  |  |  | MEGLUMINE ANTIMONATE [listing 2 of 2 here] |  | IC50 (Leishmania mexicana [8]): 183 µM
14.6 | 1.58 | 3.081 | 2.85 | 0.25 (≈ 846 µM) | COc1ccc(CNc2ccc3nc(N)nc(N)c3c2)cc1 | 100 | 
 | 0.752 | 3.188 |  | 0.51 (≈ 1120 µM) | Nc1nc(N)c2cc(NCCn3c(C(F)(F)F)nc4cc(Cl)c(Cl)cc43)ccc2n1 | 0 | 

Molecule | IC50 (Leishmania mexicana [4]) [µM] | Kd [6] [µM] | Retention_time [7] [min] | Kd (Pteridine reductase 1) [µM] | solubility (physchem) [mg/mL] | inhibition at 100 µM (Leishmania mexicana [1]) [%] | also measured
COc1cc(Cc2cnc(N)nc2N)cc(OC)c1OC [TRIMETHOPRIM] | > 100 |  |  |  |  | 30 | survival (Leishmania mexicana [2]): 70%; survival (Leishmania mexicana [3]): 100%
